Source: PubChem BioAssay
This is a sample that favours compounds with a hit; in the whole collection about 2% have one here.
ATG4B inhibitor = inhibitors of human ATG4B cysteine protease; Q9Y4P1; inhibition, % at 8.33 µM; 340,000 compounds, 0.51% hits; ATG4B cleavage of LC3-PLA2, NBD-HPC fluorescence, 1 h
TPT1 inh = inhibitors of Candida albicans tRNA 2'-phosphotransferase TPT1; recombinant caTPT1, FP RNA substrate dephosphorylation; inhibition, % at 5 µM; 300,000 compounds, 0.81% hits;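 active = inhibition above the mean of all tested compounds plus 3 SD, set per screening campaign, cut at about 24% in these data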
Rpn11 block = blocks the human proteasome subunit Rpn11; human 26S proteasome, Ub4-pepOG fluorescence polarization; 20S core pre-blocked with epoxomicin; inhibition, % at 20 µM; 360,000 compounds, 0.59% hits; O00487; AID 588493;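 active = inhibition at 20 µM, scaled to each plate's controls, above about 33%, limit read from the data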
CSN deneddyl inh = blocks human CSN-mediated cullin deneddylation | Q92905 | 360,000 compounds, 0.38% hits | AID 651999 | inhibition, % at 12.5 µM | Purified CSN, SCF-Nedd8-OG deneddylation, fluorescence polarization;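 active = pattern-corrected inhibition above about 35%, with an unprinted fluorescence ratio check between 0.5 and 1.5, limit read from the data, passing the limit was not always enough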
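Material: human Csn5 produced in HEK293T cells; Input: enzyme 0.24 nM; Reagent: SCFSkp2-Nedd8OG substrate at 10 nM final; Dosing: 12.5 µM compound; Incubation: 90 min reaction at room temperature; Detection: fluorescence polarization of the substrate; Evaluation: % inhibition of substrate cleavage by Csn5; Control set: substrate-only high control, full reaction low control.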
HNF4A DNA FP = change in binding of human HNF4 alpha to DNA | P41235 | HNF4a-FITC DNA binding, fluorescence polarization, 1 h | activity change, % at 10 µM | 360,000 compounds, 0.3% hits; in the data active = activity change above about 30%, passing the limit was not always enough
Target sequence (P41235 whole entry, looked up): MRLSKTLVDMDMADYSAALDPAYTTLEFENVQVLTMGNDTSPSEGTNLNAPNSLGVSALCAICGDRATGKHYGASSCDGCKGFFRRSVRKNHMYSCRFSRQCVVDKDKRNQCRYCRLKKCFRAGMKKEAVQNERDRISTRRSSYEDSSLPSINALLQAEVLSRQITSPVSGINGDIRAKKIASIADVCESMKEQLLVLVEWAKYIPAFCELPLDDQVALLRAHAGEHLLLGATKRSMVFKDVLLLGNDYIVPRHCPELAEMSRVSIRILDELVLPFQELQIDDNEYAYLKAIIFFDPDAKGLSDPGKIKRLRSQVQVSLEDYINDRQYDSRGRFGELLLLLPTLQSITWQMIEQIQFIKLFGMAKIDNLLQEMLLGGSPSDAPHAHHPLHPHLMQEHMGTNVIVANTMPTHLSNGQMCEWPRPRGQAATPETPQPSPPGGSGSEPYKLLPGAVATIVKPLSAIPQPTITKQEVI
SENP1 inh = blocks the human SENP1 SUMO protease catalytic domain; Q9P0U3; 360,000 compounds, 0.21% hits; recombinant SENP1 catalytic domain, CyPet-SUMO1-YPet FRET cleavage; inhibition, % at 10 µM;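 active = inhibition at least 30% at 10 µM, raw YFP signal under a set limit, fluorescence ratio 0.5 to 1.5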
Target sequence (Q9P0U3 419-644 limits assumed): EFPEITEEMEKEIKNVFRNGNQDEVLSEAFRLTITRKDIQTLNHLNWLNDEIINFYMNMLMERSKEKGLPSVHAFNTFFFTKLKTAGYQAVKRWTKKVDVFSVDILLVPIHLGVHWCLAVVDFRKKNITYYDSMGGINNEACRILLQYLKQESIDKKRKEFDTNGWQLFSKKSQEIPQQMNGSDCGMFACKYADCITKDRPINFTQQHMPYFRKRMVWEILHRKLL
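Material – human SENP1 catalytic domain · Input – SENP1 enzyme, 20 pM final · Compound dosing – single concentration of 10 µM compound, 0.5% DMSO final · Timing – enzyme reaction for 50 min at room temperature, dark · Measured by – FRET fluorescence in CFP and YFP emission channels · Control set – no-enzyme wells low, DMSO-plus-enzyme wells high control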
Rpn11 inh conf = Rpn11 inhibition confirmation, single concentration. shares compounds with Rpn11 block. purified human 26S proteasome, Ub4-pepOG fluorescence polarization; proteasome pretreated with epoxomicin. inhibition, % at 20 µM. 1,900 compounds, 29% hits. AID 602318
MMP-2 counter = counter-screen for RPN11 inhibitors: inhibition of human MMP-2 | shares compounds with Rpn11 block | recombinant MMP-2, FRET peptide cleavage fluorescence | inhibition, % at 20 µM | 1,900 compounds, 4% hits;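 also: human MMP-2 activated beforehand with APMA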
Thrombin inh = counter-screen for RPN11 inhibitors: inhibition of bovine thrombin | shares compounds with Rpn11 block | bovine thrombin cleavage of Ub4-pepOG, fluorescence polarization | inhibition, % at 20 µM | 1,900 compounds, 13% hits | AID 602333;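 active = mean inhibition at least 40% at 20 µM, or signal 3 deviations below plate average, so some actives read negative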
SENP1 conf = SENP1 (human) inhibition, single concentration confirmation | shares compounds with SENP1 inh | recombinant SENP1, CyPet-SUMO1-YPet FRET cleavage | inhibition, % at 10 µM | 520 compounds, 34% hits | AID 651678; in the data active = inhibition mostly above about 35%, no sharp cut-off; inactive = mostly below about 32%
SENP1 kin conf = confirmation of human SENP1 SUMO protease inhibitors, kinetic; shares compounds with SENP1 inh; recombinant SENP1, CyPet-SUMO1-YPet FRET kinetic cleavage; inhibition, % at 10 µM; 520 compounds, 26% hits; AID 651690; in the data active = inhibition mostly above about 32%, no sharp cut-off; inactive = mostly below about 29%
Hits are given with their value; i = inactive; nt = no result given. Rule as the data show it, unless noted: active = inhibition above about 40%; inactive = the rest.

SMILES | ATG4B inhibitor | TPT1 inh | Rpn11 block | CSN deneddyl inh | HNF4A DNA FP | SENP1 inh | Rpn11 inh conf | MMP-2 counter | Thrombin inh | others
O=C(CCCN1C(=O)/C(=C/c2ccc3c(c2)OCO3)SC1=S)Nc1ccc(C(=O)O)cc1 | i | i | 56 | i | i | i | 52 | i | i
COC(CNC(=O)c1c[nH]c2ccc(S(=O)(=O)N(C)c3ccc(F)cc3)cc2c1=O)OC | i | i | i | i | i | i | nt | nt | nt
COc1ccccc1-n1cc(C(=O)c2cc(Cl)ccc2O)cc(C#N)c1=O | i | i | 47 | i | i | 46 | i | i | i | SENP1 conf=39;SENP1 kin conf=i
CCCCCCCCN1[C@@H](CC(=O)OC)c2cc(F)ccc2S1(=O)=O | i | i | 56 | i | i | i | i | i | i
CCCCN1C(=S)NC[C@@H]1Cc1cccc2ccccc12 | i | i | i | i | i | i | nt | nt | nt
C/C(=C\c1cccs1)C(=O)c1c(C)cc(C)[nH]c1=O | i | i | i | i | i | i | nt | nt | nt
O=C(c1ccc2c(c1)CCC2)N1CCN(Cc2c(F)cccc2Cl)CC1 | nt | nt | i | i | i | i | nt | nt | nt
Nc1c2c(nc3ccc(Br)cc13)N(Cc1ccccc1)CC2 | i | i | i | i | i | 59 | nt | nt | nt | SENP1 conf=i;SENP1 kin conf=i
COC(=O)C1=C(C)OC(N)=C(C#N)C1c1ccccc1F (stereo not given) | i | i | i | i | i | i | nt | nt | nt
CCN(C(=O)Cn1cc(C(F)(F)F)ccc1=O)C1CCS(=O)(=O)C1 (stereo not given) | nt | nt | i | i | i | i | nt | nt | nt
COc1nc(-c2ccccc2)ccc1-c1noc(-c2ccccc2)n1 | i | i | i | i | i | i | nt | nt | nt
Cc1cccc(C)c1NC(=O)C1C(c2ccccc2)=Nc2ccccc2N1C(=O)c1cnccn1 (stereo not given) | nt | nt | nt | i | i | 37 | nt | nt | nt | SENP1 conf=i;SENP1 kin conf=i
CCc1ccc(NC(=O)CCc2nc3sc4c(c3c(=O)[nH]2)CCCC4)cc1 | i | i | 40 | i | i | i | 55 | i | i
COC(=O)c1ccc(NC(=S)Nc2ccccc2)cc1 | i | i | i | i | i | i | nt | nt | nt
O=C1C2C3CC4C5C3C1C5C1(SCCS1)C42 (stereo not given) | nt | nt | i | i | i | i | nt | nt | nt
O=[N+]([O-])c1ccc(-c2cn3c(n2)SCC3)cc1 | i | i | i | i | i | 31 | nt | nt | nt | SENP1 conf=i;SENP1 kin conf=i
CCN(CC)CCCNC(=O)c1nn(-c2ccc(OC)cc2OC)c(=O)c2ccccc12 | i | i | 47.8 | i | i | i | i | i | i
O=C(c1nn(Cc2ccccc2)c(=O)c2ccccc12)N1CCc2ccccc2C1 | i | i | i | i | i | i | nt | nt | nt
COC(=O)[C@@]12C[C@@H](CC(=O)NCc3cccs3)C(=O)N(Cc3cccc4ccccc34)C1=CCC(C)(C)C2 | nt | nt | nt | i | i | i | nt | nt | nt
Cc1cc(C)c(C(=O)/C=C/c2cccs2)c(=O)[nH]1 | i | i | 45 | i | i | i | i | i | i
O=c1[nH]c2cc([N+](=O)[O-])ccc2c2cc(Br)ccc12 | nt | nt | i | i | i | 33 | nt | nt | nt | SENP1 conf=i;SENP1 kin conf=i
O=c1[nH]c(CN2CCN(c3ccccc3)CC2)nc2scc(-c3ccccc3)c12 | i | i | 41 | i | i | i | i | i | i
O=C(NCCCO)/C(=C/c1ccc(-c2cccc([N+](=O)[O-])c2)o1)NC(=O)c1ccccc1 | i | i | i | i | i | i | nt | nt | nt
Cc1ccccc1-n1c(SCc2c(C)noc2C)nnc1-c1cccnc1 | i | i | i | i | i | i | nt | nt | nt
Cc1ccc(-n2cnc3sc(C)c(C)c3c2=O)cc1 | i | i | i | i | i | 37 | nt | nt | nt | SENP1 conf=i;SENP1 kin conf=i
SMILES | ATG4B inhibitor | TPT1 inh | Rpn11 block | CSN deneddyl inh | HNF4A DNA FP | SENP1 inh | Rpn11 inh conf | MMP-2 counter | Thrombin inh | others
COC(=O)C1=CC(C(=O)c2cccs2)=NN(c2ccc(OC)cc2)C1C(=O)OC (stereo not given) | i | i | 44 | i | i | 61 | i | i | i | SENP1 conf=60;SENP1 kin conf=39
COc1ccc(N2CCN(CC(O)COc3ccc4c(c3)CCC4)CC2)cc1 (stereo not given) | i | i | 105 | i | i | i | i | i | i
Cc1cccc(-n2c(C)cc(/C=C3/C(=N)N4C(c5ccccc5)=CSC4=NC3=O)c2C)c1 | i | i | 56.9 | i | i | i | i | i | i
CN1CCN(c2ccc(-c3cc(NC=O)c4ncc(-c5ccccc5)n4c3)cc2)CC1 | nt | nt | i | i | i | i | nt | nt | nt
COc1ccc(/C=C/C(=O)c2c(C)cc(C)[nH]c2=O)c2ccccc12 | i | i | 44 | i | i | i | i | i | i
C#CCOCCOCCOCCNc1nc(N2CCN(C(=O)CCCCCCCCCCNC(=O)[C@H]([C@@H](C)CC)n3cc(CCCCN=C(N)N)nn3)CC2)nc(N2CCN(C(=O)CCCCCCCCCCNC(=O)[C@@H]([C@H](C)O)n3cc(C)nn3)CC2)n1 | i | i | 71 | 97 | i | i | i | i | i
COc1ccc(N2CCN(C(c3cc(OC)ccc3OC)c3nnnn3Cc3ccco3)CC2)cc1 (stereo not given) | i | i | 30 | i | i | i | i | i | i
Cc1ccc(S(=O)(=O)NC(=O)C2(C)CCN2C(=O)Cc2cc(F)ccc2F)nc1 (stereo not given) | nt | nt | i | i | i | i | nt | nt | nt
COc1cc(/C=C2\SC(=Nc3c(C)n(C)n(-c4ccccc4)c3=O)NC2=O)ccc1O | i | nt | 90 | i | i | 42 | i | i | i | SENP1 conf=59;SENP1 kin conf=41
O=C(Sc1cccc2cccnc12)c1ccccc1Br | nt | i | 85 | i | i | i | 65 | i | i
O=C1NC(=S)NC1=Cc1ccc2c(c1)CCC2 | i | nt | 46.2 | i | 39.5 | i | i | i | i
COc1ccc(O)c(C(=O)c2cc(C#N)c(=O)n(Cc3ccccc3)c2)c1 | i | i | i | i | i | i | nt | nt | nt
Cc1cc(C)nc(NC(=O)NC(=O)c2ccccc2)n1 | i | i | i | i | i | i | nt | nt | nt
CN1CCc2c(sc(NC(=O)Cc3ccccc3)c2C(N)=O)C1 | i | i | i | i | i | i | nt | nt | nt
Cc1ccc(/C=C2\SC(=S)N(NS(=O)(=O)c3ccc(C)cc3)C2=O)cc1 | i | i | i | i | i | i | nt | nt | nt
N#CCSc1ccccc1NC(=O)COc1ccc(-c2nnco2)cc1 | i | nt | 40 | i | i | 34 | i | i | i | SENP1 conf=i;SENP1 kin conf=i
